Source: ChEMBL document CHEMBL1145790, “Optimization of a tertiary alcohol series of phosphodiesterase-4 (PDE4) inhibitors: structure-activity relationship related to PDE4 inhibition and human ether-a-go-go related gene potassium channel binding affinity” (J Med Chem, 2003)

Experiments:
[1] = molecular target: 3',5'-cyclic-AMP phosphodiesterase 4A (Homo sapiens, UniProt P27815); assay: In vitro inhibitory activity was determined against human Phosphodiesterase 4 isoform using a construct representing the common region of spliced variants expressed as a GST-fusion protein in Sf 9 cells; type: cell-based
Procedure, shortened: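 Human PDE4A, common-region construct of spliced variants expressed as GST-fusion in Sf9 cells; values mean ± SEM with n reported.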

Canis familiaris [2] = assay: Range of plasma concentration measured between 2 and 30 min in dogs after intravenous bolus dosing at 10 mg/kg; type: functional, organism-based; parameters: dose 10 mg/kg; settings: Canis lupus familiaris
Procedure, shortened: (§1)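 Anesthetized mongrel dogs, iv bolus (2–5 min) in 60–80% PEG-200; plasma drug levels measured by HPLC between 2 and 30 min after dosing, reported as range (±0.2 µM); data from n ≥ 2 dogs.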

[3] = In vitro inhibitory activity was determined against human whole blood; type: functional
Canis familiaris [4] = assay: Change in QTc were measured at 15 and 30 min after dosing of bolus at 10 mg/kg in dogs; type: functional, Canis lupus familiaris
Procedure, shortened: (§2)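 Chloralose-anesthetized mongrel dogs (n = 2 or 3) given iv bolus over 2–5 min as solution in 60–80% PEG-200. QTc recorded at 15 and 30 min postdose as percent change from baseline per dog; values averaged, ΔQTc taken as maximal mean percent change (range given).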

[5] = Ratio of lowest plasma concentration to measured over 30 min interval to 50% inhibition of LPS-induced TNF alpha production in human whole blood; type: functional
[6] = In vitro inhibition of […] induced TNF-alpha production in human whole blood (HWB); type: functional, tissue-based
[7] = molecular target: Voltage-gated inwardly rectifying potassium channel KCNH2 (Homo sapiens, UniProt Q12809)
Canis familiaris [8] = assay: Change in QTc were measured at 15 and 30 min after dosing of bolus at 3 mg/kg in dogs; type: functional, Canis lupus familiaris; procedure, shortened: as §2
Canis familiaris [9] = assay: Range of plasma concentration measured between 2 and 30 min in dogs after intravenous bolus dosing at 3 mg/kg; type: functional, organism-based; parameters: dose 3 mg/kg; settings: Canis lupus familiaris; procedure, shortened: as §1

Sequence of Voltage-gated inwardly rectifying potassium channel KCNH2 (Q12809 whole entry): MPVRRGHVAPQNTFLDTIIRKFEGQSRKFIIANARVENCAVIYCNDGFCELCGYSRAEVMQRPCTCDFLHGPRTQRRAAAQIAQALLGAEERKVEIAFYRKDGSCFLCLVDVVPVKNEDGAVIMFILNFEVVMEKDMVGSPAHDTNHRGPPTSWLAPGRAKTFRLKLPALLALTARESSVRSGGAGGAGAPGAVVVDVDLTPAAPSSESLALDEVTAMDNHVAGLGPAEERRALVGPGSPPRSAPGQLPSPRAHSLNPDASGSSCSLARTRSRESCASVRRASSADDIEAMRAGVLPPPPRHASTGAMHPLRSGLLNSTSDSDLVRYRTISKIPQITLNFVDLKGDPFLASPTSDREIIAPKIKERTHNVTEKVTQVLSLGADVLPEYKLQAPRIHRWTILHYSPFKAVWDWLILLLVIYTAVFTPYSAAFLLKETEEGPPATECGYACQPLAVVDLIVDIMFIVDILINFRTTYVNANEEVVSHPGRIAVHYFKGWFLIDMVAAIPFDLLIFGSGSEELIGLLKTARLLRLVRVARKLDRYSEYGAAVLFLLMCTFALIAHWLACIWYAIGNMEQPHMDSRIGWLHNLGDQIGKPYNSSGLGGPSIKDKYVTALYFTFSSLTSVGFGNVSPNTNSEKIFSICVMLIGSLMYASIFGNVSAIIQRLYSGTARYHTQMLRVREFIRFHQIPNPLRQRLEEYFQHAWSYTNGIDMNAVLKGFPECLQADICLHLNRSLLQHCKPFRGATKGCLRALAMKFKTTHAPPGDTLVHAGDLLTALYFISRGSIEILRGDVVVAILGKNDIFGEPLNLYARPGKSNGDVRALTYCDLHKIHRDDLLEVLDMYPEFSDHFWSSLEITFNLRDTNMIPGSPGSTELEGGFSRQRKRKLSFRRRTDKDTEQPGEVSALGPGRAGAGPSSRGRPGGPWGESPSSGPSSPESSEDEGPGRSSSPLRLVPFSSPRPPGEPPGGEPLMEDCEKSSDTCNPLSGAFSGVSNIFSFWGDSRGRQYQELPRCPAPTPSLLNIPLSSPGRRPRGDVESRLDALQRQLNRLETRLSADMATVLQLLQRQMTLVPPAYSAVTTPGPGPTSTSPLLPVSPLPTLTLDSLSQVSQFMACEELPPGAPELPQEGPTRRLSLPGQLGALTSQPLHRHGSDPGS
Sequence of 3',5'-cyclic-AMP phosphodiesterase 4A (P27815 whole entry, looked up, stated change not applied, the tested form may be a part, canonical isoform): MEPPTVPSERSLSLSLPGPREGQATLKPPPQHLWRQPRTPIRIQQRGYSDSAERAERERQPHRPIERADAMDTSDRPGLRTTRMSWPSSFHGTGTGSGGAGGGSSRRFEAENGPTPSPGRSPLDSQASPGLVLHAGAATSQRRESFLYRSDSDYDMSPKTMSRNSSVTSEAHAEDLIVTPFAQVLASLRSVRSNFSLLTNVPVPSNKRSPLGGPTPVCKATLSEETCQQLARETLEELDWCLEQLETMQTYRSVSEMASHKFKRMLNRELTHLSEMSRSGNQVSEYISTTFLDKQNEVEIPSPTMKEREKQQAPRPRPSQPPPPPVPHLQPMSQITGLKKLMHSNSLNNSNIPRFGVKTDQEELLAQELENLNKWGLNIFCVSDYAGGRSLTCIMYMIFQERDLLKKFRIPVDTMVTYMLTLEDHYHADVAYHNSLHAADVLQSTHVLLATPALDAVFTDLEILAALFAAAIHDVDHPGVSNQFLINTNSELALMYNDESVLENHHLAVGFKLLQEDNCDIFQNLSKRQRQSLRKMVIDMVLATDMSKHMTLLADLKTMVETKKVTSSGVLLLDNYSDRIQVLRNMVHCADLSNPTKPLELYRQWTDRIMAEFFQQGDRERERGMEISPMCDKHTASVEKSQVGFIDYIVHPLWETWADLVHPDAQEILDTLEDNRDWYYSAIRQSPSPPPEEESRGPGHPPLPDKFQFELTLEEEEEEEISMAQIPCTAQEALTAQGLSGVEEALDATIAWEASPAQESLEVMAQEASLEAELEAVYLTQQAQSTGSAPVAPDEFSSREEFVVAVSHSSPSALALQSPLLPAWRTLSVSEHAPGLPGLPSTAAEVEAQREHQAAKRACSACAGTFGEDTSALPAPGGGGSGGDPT

| IC50 [1] [nM] | IC50 ([6]; Homo sapiens, Blood) [nM] | IC50 [6] [nM] | SMILES | Ki [7] [nM] | other results |
| --- | --- | --- | --- | --- | --- |
| 0.5 | 90 |  | [O-][n+]1cccc(C[C@@H](c2ccc(OC(F)F)c(OC3CC3)c2)c2cnc(C(O)(C(F)(F)F)C(F)(F)F)s2)c1 | 61400 | Plasma concentration (Canis familiaris [2]): 25 µM; IC50 [3]: 90 nM; Change (Canis familiaris [4]): 3%; Ratio plasma concentration/IC50 [5]: 211 |
| 0.5 | 90 |  | CC(C)(O)c1ncc(C(Cc2cc[n+]([O-])cc2)c2ccc(OC(F)F)c(OC3CCC3)c2)s1 (stereo unspecified) | 58400 | Plasma concentration (Canis familiaris [2]): 10 µM; IC50 [3]: 100 nM; Change (Canis familiaris [4]): 2.9%; Ratio plasma concentration/IC50 [5]: 40 |
| 48 | 2640 |  | [O-][n+]1cccc(C[C@H](c2ccc(OC(F)F)c(OC3CC3)c2)c2cnc(C(O)(C(F)(F)F)C(F)(F)F)s2)c1 | 39000 |  |
| 2.1 | 160 |  | CC(O)(c1ccccc1)c1ccc(C(Cc2cc[n+]([O-])cc2)c2ccc(OC(F)F)c(OC(F)F)c2)cn1 (stereo unspecified) | 1180 | Change (Canis familiaris [8]): 8.9%; IC50 [3]: 160 nM; Ratio plasma concentration/IC50 [5]: 12.5; Plasma concentration (Canis familiaris [9]): 5 µM |
| 1 | 120 |  | CC(C)(O)c1ccc(C(Cc2cc[n+]([O-])cc2)c2ccc(OC(F)F)c(OC3CCC3)c2)cn1 (stereo unspecified) | 25000 |  |
| 1.6 | 260 |  | CC(C)(O)c1ccc(C(Cc2cc[n+]([O-])cc2)c2ccc(OC(F)F)c(OC3CCC3)c2)cc1 (racemic) | 22400 |  |
| 0.8 | 20 |  | [O-][n+]1ccc(CC(c2ccc(OC(F)F)c(OC3CCC3)c2)c2cnc(C(O)(C(F)(F)F)C(F)(F)F)s2)cc1 (racemic) | 38100 |  |
| 0.4 | 20 |  | [O-][n+]1ccc(CC(c2ccc(OC(F)F)c(OC3CC3)c2)c2cnc(C(O)(C(F)(F)F)C(F)(F)F)s2)cc1 (racemic) |  |  |
| 2.1 |  | 200 | CC(C)(O)c1ccc(C(Cc2ccc[n+]([O-])c2)c2ccc(OC(F)F)c(OC3CC3)c2)cn1 (single isomer, unassigned; (+)2d) | 42200 |  |
| 1.2 |  | 60 | CC(C)(O)c1ccc(C(Cc2cc[n+]([O-])cc2)c2ccc(OC(F)F)c(OC3CC3)c2)cn1 (single isomer, unassigned; (+)) |  |  |
|  | 60 |  | CC(C)(O)c1ccc(C(CC2=CCC(=O)N=C2)c2ccc(OC(F)F)c(OC3CC3)c2)cn1 (single isomer, unassigned; (+)) |  |  |
| 334 |  | 17900 | CC(C)(O)c1ccc(C(Cc2ccc[n+]([O-])c2)c2ccc(OC(F)F)c(OC3CC3)c2)cn1 (single isomer, unassigned; (-)2d) | 44700 |  |
| 55 |  | 3520 | CC(C)(O)c1ccc(C(Cc2cc[n+]([O-])cc2)c2ccc(OC(F)F)c(OC3CC3)c2)cn1 (single isomer, unassigned; (-)) |  |  |
| 35 |  | 640 | CC(C)(O)c1ccc(C(Cc2cc[n+]([O-])cc2)c2ccc(OC(F)F)c(OC(F)F)c2)cn1 (single isomer, unassigned; (-)) | 22700 |  |
| 520 |  | 9010 | CC(C)(O)c1ccc(C(Cc2cc[n+]([O-])cc2)c2ccc(OC(F)F)c(OC(F)F)c2)cn1 (stereo in doubt; 2a(+)) | 25400 |  |
| 4.3 | 16200 |  | COc1ccc([C@H](Cc2ccncc2)c2ccccc2)cc1OC1CCCC1 [CDP840] |  |  |
| 38 | 18000 |  | O=c1[nH]c2c(O)ccc(CCNCCS(=O)(=O)CCCOCCc3ccccc3)c2s1 [SIBENADET] |  |  |
